According to ChEMBL document CHEMBL4819061, “New bioactive 5-arylcarboximidamidopyrazolo[3,4-c]pyridines: Synthesis, cytotoxic activity, mechanistic investigation and structure-activity relationships” (Eur J Med Chem, 2021):
Activity calls are given as the source filed them. The rule behind the calls is not given here.

Key:
HT-1080 [1] = assay: Induction of apoptosis in human HT-1080 cells assessed as increase in PARP cleavage at 2 uM after 24 hrs by Western blotting analysis
[2] = target: RAC-alpha serine/threonine-protein kinase (Homo sapiens) (UniProt P31749); assay: Inhibition of AKT phosphorylation at Ser473 residue in human HT-1080 cells at 20 uM after 15 mins by Western blotting analysis; settings: time 15.0 mins
Chain of RAC-alpha serine/threonine-protein kinase (Homo sapiens) (P31749 whole entry): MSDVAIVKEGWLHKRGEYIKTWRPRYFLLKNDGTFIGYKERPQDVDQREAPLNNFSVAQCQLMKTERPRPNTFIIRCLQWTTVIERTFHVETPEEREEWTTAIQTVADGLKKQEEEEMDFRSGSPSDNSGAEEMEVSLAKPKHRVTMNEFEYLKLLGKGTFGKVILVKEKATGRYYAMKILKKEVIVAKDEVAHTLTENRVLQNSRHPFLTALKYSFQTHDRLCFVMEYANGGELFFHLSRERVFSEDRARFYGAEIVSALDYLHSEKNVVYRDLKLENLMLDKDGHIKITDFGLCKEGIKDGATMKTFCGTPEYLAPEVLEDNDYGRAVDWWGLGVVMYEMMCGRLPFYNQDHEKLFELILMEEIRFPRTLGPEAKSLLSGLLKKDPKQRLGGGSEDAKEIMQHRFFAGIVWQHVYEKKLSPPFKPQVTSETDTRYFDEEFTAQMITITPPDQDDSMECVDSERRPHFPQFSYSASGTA

HT-1080 [3] = assay: Induction of cell cycle arrest in human HT1080 cells assessed as accumulation at sub-diploid phase at 2 uM incubated for 24 hrs by RNase/PI staining based flow cytometric analysis (reference value: 5.36 %); type: functional
MDA-MB-231 = assay: Cytotoxicity against human MDA-MB-231 cells assessed as reduction in cell viability incubated for 72 hrs by MTT assay; type: functional, cell-based; settings: MDA-MB-231, 72 h
Summary of the method: (§1)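 Cancer lines (MDA-MB-231, HT-1080, PC-3) were grown in DMEM with 10% FBS and penicillin/streptomycin at 37 °C in 5% CO₂. About 5000 cells/well adhered overnight, then serial compound dilutions were added for 72 h, with matching DMSO dilutions (0.5–0.0008% v/v) as controls. MTT (1 mg/ml final, serum-free phenol-red-free DMEM) ran 4 h, was solubilised in 2-propanol, and OD read at 550 nm (ref 690). IC50 is the concentration halving OD versus untreated, mean of three independent experiments.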

[4] = target: MAP kinase p38 (Homo sapiens) (UniProt O15264+Q15759+Q16539+P53778); assay: Induction of p38 MAPK phosphorylation in human HT-1080 cells at 20 uM after 15 mins by Western blotting analysis
HT-1080 [5] = assay: Induction of cell cycle arrest in human HT1080 cells assessed as accumulation at G0/G1 phase at 2 uM incubated for 24 hrs by RNase/PI staining based flow cytometric analysis (reference value: 32.86 %); type: functional
AG1523 = assay: Cytotoxicity against human AG01523 cells assessed as reduction in cell viability incubated for 72 hrs by MTT assay; type: cell-based; settings: AG1523, 72 h
HT-1080 [6] = assay: Induction of cell cycle arrest in human HT1080 cells assessed as accumulation at S phase at 2 uM incubated for 24 hrs by RNase/PI staining based flow cytometric analysis (reference value: 19.59 %); type: functional
HT-1080 [7] = assay: Inhibition of ERK phosphorylation in human HT-1080 cells at 20 uM after 15 mins by Western blotting analysis
HT-1080 [8] = assay: Cytotoxicity against human HT-1080 cells assessed as reduction in cell viability incubated for 72 hrs by MTT assay; type: functional, cell-based; settings: HT-1080, 72 h
Summary of the method: as §1

HT-1080 [9] = assay: Induction of cell cycle arrest in human HT1080 cells assessed as accumulation at G2/M phase at 2 uM incubated for 24 hrs by RNase/PI staining based flow cytometric analysis (reference value: 47.55 %); type: functional
PC-3 = assay: Cytotoxicity against human PC-3 cells assessed as reduction in cell viability incubated for 72 hrs by MTT assay; type: functional, cell-based; settings: PC-3, 72 h
Summary of the method: as §1

Structure (SMILES): COc1ccc(Cn2nc(-c3ccccc3)c3cc(C(=N)Nc4ccc(N5CCN(C)CC5)cc4)nc(Nc4cc(OC)c(OC)c(OC)c4)c32)cc1
- Activity (HT-1080 [1]): Active
- inhibition [2]: Active
- Percent of cells in sub-diploid (sub-G1) phase (HT-1080 [3]): 27.79%
- IC50 (MDA-MB-231): 890 nM
- Activity [4]: Active
- Percentage of cells in G0/G1 phase (HT-1080 [5]): 26.67%
- IC50 (AG1523): 1810 nM
- Activity (HT-1080 [6]): 64.04%
- inhibition (HT-1080 [7]): Active
- IC50 (HT-1080 [8]): 1200 nM
- Activity (HT-1080 [9]): 9.29%
- IC50 (PC-3): 1240 nM
